The source made the active and inactive calls. No cut-off for these calls is given here.
How the values were obtained:
[1] = target: T1, Protein deacetylase HDAC6 (Homo sapiens, UniProt Q9UBN7); assay: Inhibition of human recombinant HDAC6 using fluorogenic HDAC substrate 3 preincubated for 30 mins followed by substrate addition and measured after 15 mins by fluorogenic assay
T1 sequence (Q9UBN7 whole entry): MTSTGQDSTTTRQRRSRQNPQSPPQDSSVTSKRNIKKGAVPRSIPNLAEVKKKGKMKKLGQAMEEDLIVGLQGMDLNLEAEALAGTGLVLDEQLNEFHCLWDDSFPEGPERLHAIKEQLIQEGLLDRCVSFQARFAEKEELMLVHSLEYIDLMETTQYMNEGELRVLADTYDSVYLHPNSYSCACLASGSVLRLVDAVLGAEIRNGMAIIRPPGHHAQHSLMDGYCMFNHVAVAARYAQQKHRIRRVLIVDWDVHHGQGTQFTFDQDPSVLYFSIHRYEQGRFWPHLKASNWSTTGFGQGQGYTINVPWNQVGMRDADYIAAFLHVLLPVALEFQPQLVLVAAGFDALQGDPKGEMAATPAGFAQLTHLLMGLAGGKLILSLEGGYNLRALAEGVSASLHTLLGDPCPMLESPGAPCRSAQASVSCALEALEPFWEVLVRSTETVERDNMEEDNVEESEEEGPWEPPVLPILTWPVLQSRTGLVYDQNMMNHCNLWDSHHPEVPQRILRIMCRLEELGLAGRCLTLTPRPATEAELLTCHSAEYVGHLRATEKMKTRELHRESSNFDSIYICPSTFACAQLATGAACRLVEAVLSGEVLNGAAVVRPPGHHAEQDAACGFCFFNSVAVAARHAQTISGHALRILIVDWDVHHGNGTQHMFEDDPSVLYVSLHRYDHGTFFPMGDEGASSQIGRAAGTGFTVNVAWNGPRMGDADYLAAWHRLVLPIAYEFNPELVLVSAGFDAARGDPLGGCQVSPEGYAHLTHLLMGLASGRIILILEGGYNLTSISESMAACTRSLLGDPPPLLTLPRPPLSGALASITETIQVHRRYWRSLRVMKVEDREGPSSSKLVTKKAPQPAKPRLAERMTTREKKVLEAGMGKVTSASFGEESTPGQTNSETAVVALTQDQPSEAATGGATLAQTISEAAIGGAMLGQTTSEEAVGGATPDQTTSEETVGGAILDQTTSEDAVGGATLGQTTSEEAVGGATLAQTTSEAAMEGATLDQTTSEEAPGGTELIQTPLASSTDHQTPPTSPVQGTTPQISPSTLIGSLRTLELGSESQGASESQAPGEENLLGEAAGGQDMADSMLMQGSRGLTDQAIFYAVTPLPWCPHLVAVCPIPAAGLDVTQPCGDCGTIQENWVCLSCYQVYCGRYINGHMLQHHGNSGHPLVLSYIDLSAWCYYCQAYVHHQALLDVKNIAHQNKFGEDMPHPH

[2] = test system: MDA-MB-231; assay: cells; type: functional, cell-based; conditions: Homo sapiens, MDA-MB-231, 72 h
[3] = target: T2, Histone deacetylase 1 (Homo sapiens, UniProt Q13547); assay: Inhibition of human recombinant HDAC1 using fluorogenic HDAC substrate preincubated for 30 mins followed by substrate addition and measured after 15 mins by fluorogenic assay
T2 sequence (Q13547 whole entry): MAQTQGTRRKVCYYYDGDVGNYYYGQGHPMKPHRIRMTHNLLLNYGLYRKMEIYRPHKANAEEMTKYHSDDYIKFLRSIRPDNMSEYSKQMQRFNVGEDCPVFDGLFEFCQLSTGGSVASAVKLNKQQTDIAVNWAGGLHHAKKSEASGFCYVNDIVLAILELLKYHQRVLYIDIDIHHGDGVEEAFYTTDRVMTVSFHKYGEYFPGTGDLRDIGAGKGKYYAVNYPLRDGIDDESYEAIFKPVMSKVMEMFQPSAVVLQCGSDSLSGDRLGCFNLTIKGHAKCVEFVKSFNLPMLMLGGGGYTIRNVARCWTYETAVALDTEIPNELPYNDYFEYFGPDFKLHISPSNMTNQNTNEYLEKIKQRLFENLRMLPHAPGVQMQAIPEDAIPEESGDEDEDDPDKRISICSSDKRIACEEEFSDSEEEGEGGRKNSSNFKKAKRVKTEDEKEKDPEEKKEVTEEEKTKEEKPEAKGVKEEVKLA

[4] = test system: MCF7; assay: cells; type: functional, cell-based; conditions: Homo sapiens, MCF7, 72 h
[5] = test system: A549; assay: cells; type: functional, cell-based; conditions: Homo sapiens, A549, 72 h
[6] = test system: Vero; assay: cells; conditions: Chlorocebus sabaeus, 72 h
[7] = target: Signal transducer and activator of transcription 3 (Homo sapiens) (UniProt P40763); assay: Inhibition of STAT3 in human MDA-MB-231 cells assessed as downregulation of cyclinD1 expression at 100 to 200 uM after 24 hrs by western blot analysis; type: cell-based
Chain of Signal transducer and activator of transcription 3 (Homo sapiens) (P40763 whole entry): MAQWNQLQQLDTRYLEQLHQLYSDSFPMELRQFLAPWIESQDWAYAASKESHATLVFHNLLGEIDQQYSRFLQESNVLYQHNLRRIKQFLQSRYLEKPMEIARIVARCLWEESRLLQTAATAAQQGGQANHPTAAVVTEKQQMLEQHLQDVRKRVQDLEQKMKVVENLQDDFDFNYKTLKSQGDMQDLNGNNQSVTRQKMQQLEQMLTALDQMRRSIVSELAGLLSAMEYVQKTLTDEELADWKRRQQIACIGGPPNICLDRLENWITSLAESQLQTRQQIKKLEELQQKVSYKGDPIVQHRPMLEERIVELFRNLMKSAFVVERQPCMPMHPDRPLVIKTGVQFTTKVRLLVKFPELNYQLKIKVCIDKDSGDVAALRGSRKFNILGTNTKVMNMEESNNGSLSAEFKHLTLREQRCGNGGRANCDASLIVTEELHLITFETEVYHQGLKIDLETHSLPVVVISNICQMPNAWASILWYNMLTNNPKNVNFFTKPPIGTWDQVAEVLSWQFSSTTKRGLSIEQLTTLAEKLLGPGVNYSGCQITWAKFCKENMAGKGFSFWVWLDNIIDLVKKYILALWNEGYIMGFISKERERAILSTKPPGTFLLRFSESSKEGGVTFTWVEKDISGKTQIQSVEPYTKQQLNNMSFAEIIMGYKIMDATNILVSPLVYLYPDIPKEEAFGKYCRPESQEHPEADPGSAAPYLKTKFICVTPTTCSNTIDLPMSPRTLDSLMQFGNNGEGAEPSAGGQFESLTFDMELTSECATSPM
Summary of the method: (§1)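 MDA-MB-231 cells, 1*10⁶ per well, were grown in DMEM for 24 h, serum-starved for 24 h, then treated for 24 h from DMSO solutions (final DMSO 0.1%; DMSO control). Cells were lysed in RIPA with protease and phosphatase inhibitors and protein equalized by BCA. 20-40 µg was run on 4-20% gels and transferred to PVDF, which was blocked in 5% BSA. Primary antibodies were applied overnight and secondary for 1 h, and band intensities were quantified by infrared imaging.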

[8] = target: T2, Histone deacetylase 1; assay: Inhibition of HDAC1 in human MDA-MB-231 cells assessed as accumulation of acetylated H4 at 50 to 100 uM by western blot analysis; type: cell-based
Summary of the method: (§2)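 MDA-MB-231 cells were grown in DMEM for 24 h, serum-starved for 24 h, then treated for 4 h (DMSO control). Lysates were made in RIPA with protease and phosphatase inhibitors and normalized by BCA. 20-40 µg was run on 4-20% gels and transferred to PVDF, which was blocked in 5% BSA. Membranes were probed overnight for acetyl-α-tubulin or acetyl-H4, then with secondary for 1 h, and bands were quantified by infrared imaging.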

[9] = target: Signal transducer and activator of transcription 3 (Homo sapiens) (UniProt P40763); assay: Inhibition of STAT3 in human MDA-MB-231 cells assessed as upregulation of Bcl-xLexpression after 24 hrs by western blot analysis; type: cell-based; summary of the method: as §1
[10] = target: Signal transducer and activator of transcription 3 (Homo sapiens) (UniProt P40763); assay: Inhibition of STAT3 in human MDA-MB-231 cells assessed as effect on pSTAT3 expression at 50 to 100 uM after 24 hrs by western blot analysis; type: cell-based; summary of the method: as §1
[11] = target: T3, Protein deacetylase HDAC6 (Homo sapiens) (UniProt Q9UBN7); assay: Inhibition of HDAC6 in human MDA-MB-231 cells assessed as accumulation of acetylated tubulin at 50 to 100 uM by western blot analysis; type: cell-based; summary of the method: as §2
T3 sequence (whole entry): T1 sequence (Q9UBN7 whole entry)

[12] = target: Signal transducer and activator of transcription 3 (Homo sapiens) (UniProt P40763); assay: Inhibition of STAT3 in human MDA-MB-231 cells assessed as upregulation of p-p38 expression after 24 hrs by western blot analysis; type: cell-based; summary of the method: as §1
[13] = target: T4, Histone deacetylase 8 (Homo sapiens, UniProt Q9BY41); assay: Inhibition of human recombinant HDAC8 using fluorogenic HDAC substrate class 2A preincubated for 30 mins followed by substrate addition and measured after 15 mins by fluorogenic assay
T4 sequence (Q9BY41 whole entry): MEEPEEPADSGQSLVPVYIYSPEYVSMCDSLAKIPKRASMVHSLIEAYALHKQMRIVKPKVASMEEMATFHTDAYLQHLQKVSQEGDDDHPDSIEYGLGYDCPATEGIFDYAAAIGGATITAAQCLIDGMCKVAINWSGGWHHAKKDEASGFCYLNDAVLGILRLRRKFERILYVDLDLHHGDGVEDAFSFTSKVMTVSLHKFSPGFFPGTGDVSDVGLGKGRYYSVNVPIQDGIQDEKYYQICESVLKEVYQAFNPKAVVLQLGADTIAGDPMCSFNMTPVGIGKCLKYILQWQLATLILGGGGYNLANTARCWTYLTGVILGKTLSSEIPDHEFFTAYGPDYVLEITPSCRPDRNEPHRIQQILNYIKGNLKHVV

[14] = test system: MDA-MB-231; assay: Cell cycle arrest in human MDA-MB-231 cells assessed as accumulation of cells at G2 phase at 15 uM incubated for 48 hrs RNase/PI staining based flow cytometry assay; type: functional
Summary of the method: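 MDA-MB-231 cells, 5*10⁶ per 10 cm plate, were grown in DMEM for 24 h and then dosed for 48 h from DMSO stocks (final DMSO 0.1%; DMSO as control). Cells were trypsinized, washed twice in cold PBS and fixed in 70% ethanol overnight at -20°C. They were treated with 200 ug/mL RNase for 30 min, stained with 50 ug/mL PI at RT for 30 min, and DNA content was read by flow cytometry.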

SMILES | IC50 [1] | IC50 [2] | IC50 [3] | IC50 [4] | IC50 [5] | IC50 [6] | inhibition [7] | inhibition [8] | inhibition [9] | inhibition [10] | inhibition [11] | inhibition [12] | IC50 [13] | Activity [14]
CCc1nc(N)nc(N)c1-c1ccc(-c2ccc(/C=C/C(=O)NO)cc2)cc1 | 0.073 µM | 5.43 µM | 3.7 µM | 9.3 µM | 10 µM | 6.9 µM | – | – | – | – | – | – | – | –
CCc1nc(N)nc(N)c1-c1ccc(Cl)cc1 [PYRIMETHAMINE] | – | 238 µM | – | 453 µM | – | – | Active | inactive | Active | inactive | inactive | Dose-dependent effect | – | –
CCc1nc(N)nc(N)c1-c1ccc(-c2cn(CCCCCCC(=O)NO)nn2)cc1 | 0.017 µM | 12.2 µM | 0.045 µM | 57.3 µM | 65.5 µM | 40.2 µM | – | – | – | – | – | – | 0.78 µM | Active
CCc1nc(N)nc(N)c1-c1ccc(/C=C/C(=O)NO)cc1 | 0.4 µM | – | 2.2 µM | – | – | – | – | – | – | – | – | – | 1.8 µM | –
